Consider five compounds from ChEMBL document CHEMBL5357032, “In Vitro Antimalarial Activity of Trichothecenes against Liver and Blood Stages of Plasmodium Species” (J Nat Prod, 2024).

The nature of data set [1]: Cytotoxicity against human primary hepatocytes. The format is toxicity, cell-based, Hepatocyte. The gist of the method:
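Host primary human hepatocytes (18 000 per collagen-coated well) in the P. vivax liver-stage radical-cure cultures. Compound given days 5–7 post-infection from a 12-point 1:3 dilution series; fixed at day 12 and imaged by high-content imaging. 0.1% DMSO negative control. CC50 fitted per run from duplicate wells; two independent experiments.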

The next data set has as its system Plasmodium falciparum. Briefly: Antimalarial activity against asexual blood stage Plasmodium falciparum W2 incubated for 72 hrs by Hoechst 33342 staining based assay. Format: functional, organism-based. The gist of the method:
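P. falciparum W2 ring stages plated at 2% parasitemia and 0.75% hematocrit. Cells allowed to settle, then dosed by pin transfer from a 12-point 1:3 dilution series made from 1000× DMSO stocks. Artemisinin was the positive control and 0.1% v/v DMSO the negative. After 72 h: fixed, Hoechst 33342 DNA stain, high-content imaging. EC50 fitted per run from duplicate wells; three independent experiments.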

The nature of data set [2]: Cytotoxicity against human HepG2 cells incubated for 72 hrs by Hoechst 33342 staining based assay. Format: toxicity, cell-based. An outline of the steps: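 HepG2 cells, 2000 per collagen-coated well, treated the following day by pin transfer from a 12-point 1:3 dilution series (1000× DMSO stocks). Puromycin positive control; 0.1% v/v DMSO negative. After 72 h: fixed, Hoechst 33342 nuclear stain, high-content imaging. CC50 fitted per run from duplicate wells; three independent experiments.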

Data set [3] deals with Plasmodium vivax. The data set can be described thus: Antimalarial activity against liver stage Plasmodium vivax hypnozoite infected in human hepatocytes preincubated for 5 to 10 days followed by compound addition and measured after 12 days post infection by immunofluorescence staining based assay. Format: functional, organism-based. Particulars: hepatocyte. The gist of the method: (§1)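 Primary human hepatocytes seeded at 18 000 per collagen-coated well. Two days later, infected with sporozoites from mosquitoes fed P. vivax patient blood (Cambodia) 18 days earlier; a different isolate was used per experiment. Radical-cure mode: treated days 5–7 post-infection. Day 12: fixed, anti-PvUIS4 immunofluorescence, high-content imaging. Nigericin and 0.1% DMSO controls. Duplicate wells; two independent experiments.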

The nature of data set [4]: Selectivity index, ratio of CC50 for primary human hepatocytes to EC50 for liver stage Plasmodium vivax schizont infected in human hepatocytes. Format: toxicity, cell-based. Conditions: read-out: Ratio CC50/EC50.
Data set [5] can be described thus: Selectivity index, ratio of CC50 for human HepG2 cells to EC50 for asexual blood stage Plasmodium falciparum W2. Format: toxicity. Particulars: read-out: Ratio CC50/EC50.
Data set [6] deals with Plasmodium vivax. The data set can be described thus: Antimalarial activity against liver stage Plasmodium vivax schizont infected in human hepatocytes preincubated for 5 to 10 days followed by compound addition and measured after 12 days post infection by immunofluorescence staining based assay. The format is functional, organism-based. Conditions: hepatocyte. The gist of the method: as §1

A short description of data set [7]: Selectivity index, ratio of CC50 for primary human hepatocytes to EC50 for liver stage Plasmodium vivax hypnozoite infected in human hepatocytes. The format is toxicity, cell-based. Particulars: read-out: Ratio CC50/EC50.

Structures are written as SMILES.

As to `CC1=CC[C@@]23COC(=O)[C@@H](O)[C@H](C)CCOC(=O)/C=C/C=C\C(=O)O[C@@H]4C[C@@H](O[C@@H]2C1)[C@@]1(CO1)[C@]43C`, the CC50 in data set [1] (read-out: CC50) and in data set [1] (read-out: pCC50 (converted)) was 316 nM throughout. The EC50 (as a rule, the concentration at which the effect is half-maximal) in the data set on Plasmodium falciparum was found to be 0.45 nM; in the data set on Plasmodium vivax [3], 30.9 nM; with Plasmodium vivax [6] it was 4.07 nM. The pEC50 (in general, −log10 of the EC50, conventionally taken in molar units) was 9.35 in the data set on Plasmodium falciparum, 7.51 with Plasmodium vivax [3] and 8.39 in the data set with Plasmodium vivax [6]. In addition, the CC50 at 72 h in data set [2] (read-out: CC50) and in data set [2] (read-out: pCC50 (converted)) was 3.55 nM each time. Also, the selectivity ratio in data set [4] amounted to 77.7; in data set [5] it was 7.95; in data set [7], 10.1.

As for `CC1=C[C@H]2O[C@@H]3C[C@@H](O)[C@](C)([C@@]2(CO)CC1)[C@@]31CO1`, the EC50 was above 4370 nM in the data set with Plasmodium falciparum, above 3310 nM in the data set on Plasmodium vivax [3] and above 10000 nM in the data set on Plasmodium vivax [6]. In addition, the pEC50 is on record as below 5.36 in the data set on Plasmodium falciparum, below 5.48 with Plasmodium vivax [3] and below 5 in the data set on Plasmodium vivax [6].

Turning to `CC(=O)OC[C@]12CCC(C)=C[C@H]1O[C@@H]1[C@H](O)[C@@H](OC(C)=O)[C@@]2(C)[C@]12CO2` (single isomer, unassigned), the pEC50 in the data set with Plasmodium falciparum was 8.21; in the data set with Plasmodium vivax [3], 7.44; in the data set on Plasmodium vivax [6] it was 7.87. Besides, the selectivity ratio in data set [4] was 28.7; in data set [5] it was 4.43; in data set [7] it was 10.7.

With `CO[C@@H]1C[C@@H](C[C@H]2CC[C@H](C)[C@H]([C@@H](C)C(=O)O)O2)O[C@]2(O[C@](C)([C@H]3CC[C@@](C)([C@@H]4O[C@@H]([C@H]5O[C@@](O)(CO)[C@H](C)C[C@@H]5C)C[C@@H]4C)O3)C[C@H]2C)[C@@H]1C` [NIGERICIN], the CC50 in data set [1] (read-out: pCC50 (converted)) is 200 nM. The selectivity ratio in data set [4] is above 38.9; in data set [7], above 16.3.

With `COc1ccc(C[C@H](N)C(=O)N[C@H]2[C@@H](O)[C@H](n3cnc4c(N(C)C)ncnc43)O[C@@H]2CO)cc1` [PUROMYCIN], the values for the selectivity ratio in data set [4] and in data set [7] were below 1 and 2.25, respectively.
